Results published in ChEMBL document CHEMBL4376874, “Discovery of Potent and Selective Epidermal Growth Factor Receptor (EGFR) Bifunctional Small-Molecule Degraders” (J Med Chem, 2020).
Calls of active or inactive are those of the source. The calls are words filed in the database; no cut-off is given here.

Key:
[1] = tested on: NCI-H3255; test: Antiproliferative activity against human H3255 cells measured after 3 days by CCK8 assay; format: functional, cell-based
In short: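 H3255 cells seeded 4000/well the night before, then exposed to serial dilutions for 3 days. Growth read by Cell Counting Kit-8; three independent experiments. IC50 from nonlinear regression (log inhibitor vs response, variable slope).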

[2] = biological target: T1, Epidermal growth factor receptor (Homo sapiens, UniProt P00533); test: Binding affinity to human wild-type partial length EGFR (R669 to V1011 residues) expressed in bacterial expression system by kinomescan assay
[3] = biological target: Epidermal growth factor receptor (Homo sapiens, UniProt P00533, L858R); set-up: species or system Hofmanni bacterium
[4] = tested on: Epidermal growth factor receptor (Homo sapiens), P00533 [L858R]; test: Induction of EGFR L858R degradation in human H3255 cells assessed as reduction in EGFR autophosphorylation up to 100 nM treated 8 hrs post serum starvation measured after 16 hrs by Western blot analysis; format: cell-based
[5] = tested on: Epidermal growth factor receptor (Homo sapiens), P00533 [UNDEFINED MUTATION]; test: Induction of EGFR exon 19 deletion mutant degradation in human HCC827 cells assessed as reduction in EGFR autophosphorylation up to 100 nM treated 8 hrs post serum starvation measured after 16 hrs by Western blot analysis; format: cell-based
[6] = tested on: Epidermal growth factor receptor (Homo sapiens), P00533 [UNDEFINED MUTATION]; test: Induction of EGFR exon 19 deletion mutant degradation in human HCC827 cells up to 100 nM treated 8 hrs post serum starvation measured after 16 hrs by Western blot analysis; format: cell-based
[7] = tested on: Epidermal growth factor receptor (Homo sapiens), P00533 [L858R]; test: Induction of EGFR L858R degradation in human H3255 cells assessed as reduction in ATK phosphorylation up to 100 nM treated 8 hrs post serum starvation measured after 16 hrs by Western blot analysis; format: cell-based
[8] = tested on: Epidermal growth factor receptor (Homo sapiens), P00533 [UNDEFINED MUTATION]; test: Induction of EGFR exon 19 deletion mutant degradation in human HCC827 cells assessed as reduction in AKT phosphorylation up to 100 nM treated 8 hrs post serum starvation measured after 16 hrs by Western blot analysis; format: cell-based
[9] = tested on: Epidermal growth factor receptor (Homo sapiens), P00533 [L858R]; test: Induction of EGFR L858R degradation in human H3255 cells up to 100 nM treated 8 hrs post serum starvation measured after 16 hrs by Western blot analysis; format: cell-based
[10] = tested on: von Hippel-Lindau disease tumor suppressor/Epidermal growth factor receptor (Homo sapiens), P00533+P40337 [UNDEFINED MUTATION]; test: Protac activity at VHL/EGFR exon 19 deletion mutant in human HCC827 cells assessed as induction of EGFR degradation at up to 1 uM treated 8 hrs post serum starvation measured after 16 hrs by Western blot analysis; format: cell-based
In short: (§1)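 Cultured to 80% confluence in RPMI/1640 with 20% FBS at 37 °C and 5% CO2, then switched to serum-free medium for 8 h. Degraders were added over a concentration range up to 10 μM for 16 h, with gefitinib at 1 μM as reference. Lysates in Laemmli buffer were immunoblotted for EGFR, p-EGFR and p-AKT. DC50 came from band quantification by nonlinear regression (variable slope).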

[11] = tested on: Protein cereblon/Epidermal growth factor receptor (Homo sapiens), P00533+Q96SW2 [UNDEFINED MUTATION]; test: Protac activity at CRBN/EGFR exon 19 deletion mutant in human HCC827 cells assessed as induction of EGFR degradation at up to 1 uM treated 8 hrs post serum starvation measured after 16 hrs by Western blot analysis; format: cell-based
[12] = tested on: von Hippel-Lindau disease tumor suppressor/Epidermal growth factor receptor (Homo sapiens), P00533+P40337 [UNDEFINED MUTATION]; test: Protac activity at VHL/EGFR exon 19 deletion mutant in human HCC827 cells assessed as induction of EGFR degradation up to 500 nM treated 8 hrs post serum starvation measured after 16 hrs by Western blot analysis; format: cell-based
[13] = tested on: von Hippel-Lindau disease tumor suppressor/Epidermal growth factor receptor (Homo sapiens), P00533+P40337 [L858R]; test: Protac activity at VHL/EGFR L858R mutant in human H3255 cells assessed as induction of EGFR degradation at 1 to 10 uM treated 8 hrs post serum starvation measured after 16 hrs by Western blot analysis; format: cell-based; in short: as §1
[14] = tested on: von Hippel-Lindau disease tumor suppressor/Epidermal growth factor receptor (Homo sapiens), P00533+P40337 [L858R]; test: Protac activity at VHL/EGFR L858R mutant in human H3255 cells assessed as induction of EGFR degradation up to 500 nM treated 8 hrs post serum starvation measured after 16 hrs by Western blot analysis; format: cell-based; in short: as §1
[15] = tested on: von Hippel-Lindau disease tumor suppressor/Epidermal growth factor receptor (Homo sapiens), P00533+P40337 [UNDEFINED MUTATION]; test: Protac activity at VHL/EGFR exon 19 deletion mutant in human HCC827 cells assessed as induction of EGFR degradation at 1 to 10 uM treated 8 hrs post serum starvation measured after 16 hrs by Western blot analysis; format: cell-based; in short: as §1
[16] = tested on: von Hippel-Lindau disease tumor suppressor/Epidermal growth factor receptor (Homo sapiens), P00533+P40337 [L858R]; test: Protac activity at VHL/EGFR L858R mutant in human H3255 cells assessed as reduction in EGFR autophosphorylation up to 10 uM treated 8 hrs post serum starvation measured after 16 hrs by Western blot analysis; format: cell-based
[17] = tested on: von Hippel-Lindau disease tumor suppressor/Epidermal growth factor receptor (Homo sapiens), P00533+P40337 [L858R]; test: Protac activity at VHL/EGFR L858R mutant in human H3255 cells assessed as reduction in AKT phosphorylation up to 10 uM treated 8 hrs post serum starvation measured after 16 hrs by Western blot analysis; format: cell-based
[18] = tested on: von Hippel-Lindau disease tumor suppressor/Epidermal growth factor receptor (Homo sapiens), P00533+P40337 [UNDEFINED MUTATION]; test: Protac activity at VHL/EGFR exon 19 deletion mutant in human HCC827 cells assessed as reduction in EGFR autophosphorylation up to 10 uM treated 8 hrs post serum starvation measured after 16 hrs by Western blot analysis; format: cell-based
[19] = tested on: von Hippel-Lindau disease tumor suppressor/Epidermal growth factor receptor (Homo sapiens), P00533+P40337 [UNDEFINED MUTATION]; test: Protac activity at VHL/EGFR exon 19 deletion mutant in human HCC827 cells assessed as reduction in AKT phosphorylation up to 10 uM treated 8 hrs post serum starvation measured after 16 hrs by Western blot analysis; format: cell-based
[20] = biological target: von Hippel-Lindau disease tumor suppressor/Epidermal growth factor receptor (Homo sapiens, UniProt P00533+P40337, L858R)
[21] = tested on: HCC827; test: Up regulation of BIN1 expression in human HCC827 cells at 100 nM measured after 16 hrs by LC-MS analysis; format: functional, cell-based
In short: (§2)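 HCC-827 cells serum-starved 8 h, then treated at 100 nM for 16 h. Collected for label-free quantitative LC–MS proteomics; LFQ intensity compared between treated and control groups; three independent experiments.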

[22] = tested on: HCC827; test: Up regulation of RRM2 expression in human HCC827 cells at 100 nM measured after 16 hrs by LC-MS analysis; format: functional, cell-based; in short: as §2
[23] = tested on: HCC827; test: Up regulation of DAD1 expression in human HCC827 cells at 100 nM measured after 16 hrs by LC-MS analysis; format: functional, cell-based; in short: as §2
[24] = tested on: HCC827; test: Effect on AKT level in human HCC827 cells up to 10 uM treated 8 hrs post serum starvation measured after 16 hrs by Western blot analysis; format: ADME, cell-based; conditions: hcc827, 16 h
[25] = biological target: T1, Epidermal growth factor receptor; test: Induction of wild-type EGFR degradation in human H1299 cells at up to 10 uM treated 8 hrs post serum starvation measured after 16 hrs by Western blot analysis; format: cell-based
[26] = Toxicity in Swiss albino mouse assessed as clinical changes at 50 mg/kg, ip; format: organism-based; conditions: in vivo
[27] = Cmax in Swiss albino mouse at 50 mg/kg, ip measured after 8 hrs; format: ADME, organism-based; set-up: dose 50 mg/kg, route intraperitoneal; conditions: in vivo
[28] = Cmax in Swiss albino mouse at 50 mg/kg, ip measured after 24 hrs; format: ADME, organism-based; set-up: dose 50 mg/kg, route intraperitoneal; conditions: in vivo
[29] = tested on: NCI-H3255; test: Effect on AKT level in human H3255 cells up to 10 uM treated 8 hrs post serum starvation measured after 16 hrs by Western blot analysis; format: ADME, cell-based; conditions: nci-h3255, 16 h
[30] = tested on: HCC827; test: Up regulation of HMGCS1 expression in human HCC827 cells at 100 nM measured after 16 hrs by LC-MS analysis; format: functional, cell-based; in short: as §2
[31] = tested on: HCC827; test: Up regulation of SEC61G expression in human HCC827 cells at 100 nM measured after 16 hrs by LC-MS analysis; format: functional, cell-based; in short: as §2
[32] = biological target: T1, Epidermal growth factor receptor; test: Induction of wild-type EGFR degradation in human OVCAR8 cells at up to 10 uM treated 8 hrs post serum starvation measured after 16 hrs by Western blot analysis; format: cell-based
[33] = tested on: HCC827; test: Down regulation of NGDN expression in human HCC827 cells at 100 nM measured after 16 hrs by LC-MS analysis; format: functional, cell-based; in short: as §2
[34] = tested on: HCC827; test: Down regulation of TXNIP expression in human HCC827 cells at 100 nM measured after 16 hrs by LC-MS analysis; format: functional, cell-based; in short: as §2
[35] = biological target: von Hippel-Lindau disease tumor suppressor/Epidermal growth factor receptor (Homo sapiens, UniProt P00533+P40337); test: Protac activity at VHL/EGFR exon 19 deletion mutant in human HCC827 cells assessed as induction of EGFR degradation treated 8 hrs post serum starvation measured after 16 hrs by Western blot analysis

COc1cc2ncnc(Nc3ccc(F)c(Cl)c3)c2cc1OCCCN1CCOCC1
Activity [1]: Active

COc1cc2ncnc(Nc3ccc(F)c(Cl)c3)c2cc1OCCCN1CCN(CCC(=O)NCCCCCCCCOc2cccc3c2C(=O)N(C2CCC(=O)N(C)C2=O)C3=O)CC1 (configuration not stated)
Kd [2]: 3 nM | Kd [3]: 4.3 nM | Activity [1]: Active | Activity [4]: Active | Activity [5]: Active | Activity [6]: inactive | Activity [7]: Active | Activity [8]: Active | Activity [9]: inactive

COc1cc2ncnc(Nc3ccc(F)c(Cl)c3)c2cc1OCCCN1CCN(C(=O)CCOCCOCCOCCC(=O)N[C@H](C(=O)N2C[C@H](O)C[C@H]2C(=O)NCc2ccc(-c3scnc3C)cc2)C(C)(C)C)CC1
Activity [10]: inactive

COc1cc2ncnc(Nc3ccc(F)c(Cl)c3)c2cc1OCCCN1CCN(CCC(=O)NCCCCCCNc2cccc3c2C(=O)N(C2CCC(=O)NC2=O)C3=O)CC1 (configuration not stated)
Activity [11]: Active

COc1cc2ncnc(Nc3ccc(F)c(Cl)c3)c2cc1OCCCN1CCN(C(=O)CCCCCCCCCC(=O)N[C@H](C(=O)N2C[C@@H](O)C[C@@H]2C(=O)NCc2ccc(-c3scnc3C)cc2)C(C)(C)C)CC1
Kd [2]: 8.6 nM | Kd [3]: 9 nM | Activity [1]: Active

COc1cc2ncnc(Nc3ccc(F)c(Cl)c3)c2cc1OCCCN1CCN(CCC(=O)NCCOCCNc2cccc3c2C(=O)N(C2CCC(=O)NC2=O)C3=O)CC1 (configuration not stated)
Activity [11]: Active

COc1cc2ncnc(Nc3ccc(F)c(Cl)c3)c2cc1OCCCN1CCN(C(=O)CCOCCOCCOCCOCCOCCC(=O)N[C@H](C(=O)N2C[C@H](O)C[C@H]2C(=O)NCc2ccc(-c3scnc3C)cc2)C(C)(C)C)CC1
Activity [10]: inactive

COc1cc2ncnc(Nc3ccc(F)c(Cl)c3)c2cc1OCCCCCOCCOCCC(=O)N[C@H](C(=O)N1C[C@H](O)C[C@H]1C(=O)NCc1ccc(-c2scnc2C)cc1)C(C)(C)C
Activity [12]: Active | Activity [13]: inactive | Activity [14]: Active | Activity [15]: inactive | Activity [16]: Active | Activity [17]: Active | Activity [1]: Active | Activity [18]: Active | Activity [19]: Active

COc1cc2ncnc(Nc3ccc(F)c(Cl)c3)c2cc1OCCCN1CCN(C(=O)CCOCCC(=O)N[C@H](C(=O)N2C[C@H](O)C[C@H]2C(=O)NCc2ccc(-c3scnc3C)cc2)C(C)(C)C)CC1
Activity [10]: inactive

COc1cc2ncnc(Nc3ccc(F)c(Cl)c3)c2cc1OCCCN1CCN(C(=O)CCCCCCCCCC(=O)N[C@H](C(=O)N2C[C@H](O)C[C@H]2C(=O)NCc2ccc(-c3scnc3C)cc2)C(C)(C)C)CC1
Kd [2]: 11 nM | DC50 [20]: 3.3 nM | Activity [21]: Active | Activity [22]: Active | Activity [23]: Active | Activity [24]: Non-Toxic | Kd [3]: 12 nM | Activity [1]: Active | Activity [25]: Not Active | Activity [26]: Non-Toxic | Cmax [27]: 5000 nM | Cmax [28]: 1000 nM | Activity [29]: Non-Toxic | Activity [30]: Active | Activity [31]: Active | Activity [32]: Not Active | Activity [33]: Active | Activity [34]: Active | DC50 [35]: 5 nM

COc1cc2ncnc(Nc3ccc(F)c(Cl)c3)c2cc1OCCCN1CCN(CCC(=O)NCCOCCOCCOCCOCCOCCNc2cccc3c2C(=O)N(C2CCC(=O)NC2=O)C3=O)CC1 (configuration not stated)
Activity [11]: Active
